Test results as given in ChEMBL document CHEMBL1154352, “Toll-like receptor 7 selective synthetic oligoribonucleotide agonists: synthesis and structure-activity relationship studies” (J Med Chem, 2009).
The source made the active and inactive calls. The calls are words filed in the database; no cut-off is given here.

What was measured:
[1] = molecular target: T1, Toll-like receptor 9 (Mus musculus) (UniProt Q9EQU3); experiment: Activation of mouse TLR9 expressed in HEK293 assessed as induction of NF-kappaB activity reporter gene assay; assay type: cell-based
T1 sequence (whole entry): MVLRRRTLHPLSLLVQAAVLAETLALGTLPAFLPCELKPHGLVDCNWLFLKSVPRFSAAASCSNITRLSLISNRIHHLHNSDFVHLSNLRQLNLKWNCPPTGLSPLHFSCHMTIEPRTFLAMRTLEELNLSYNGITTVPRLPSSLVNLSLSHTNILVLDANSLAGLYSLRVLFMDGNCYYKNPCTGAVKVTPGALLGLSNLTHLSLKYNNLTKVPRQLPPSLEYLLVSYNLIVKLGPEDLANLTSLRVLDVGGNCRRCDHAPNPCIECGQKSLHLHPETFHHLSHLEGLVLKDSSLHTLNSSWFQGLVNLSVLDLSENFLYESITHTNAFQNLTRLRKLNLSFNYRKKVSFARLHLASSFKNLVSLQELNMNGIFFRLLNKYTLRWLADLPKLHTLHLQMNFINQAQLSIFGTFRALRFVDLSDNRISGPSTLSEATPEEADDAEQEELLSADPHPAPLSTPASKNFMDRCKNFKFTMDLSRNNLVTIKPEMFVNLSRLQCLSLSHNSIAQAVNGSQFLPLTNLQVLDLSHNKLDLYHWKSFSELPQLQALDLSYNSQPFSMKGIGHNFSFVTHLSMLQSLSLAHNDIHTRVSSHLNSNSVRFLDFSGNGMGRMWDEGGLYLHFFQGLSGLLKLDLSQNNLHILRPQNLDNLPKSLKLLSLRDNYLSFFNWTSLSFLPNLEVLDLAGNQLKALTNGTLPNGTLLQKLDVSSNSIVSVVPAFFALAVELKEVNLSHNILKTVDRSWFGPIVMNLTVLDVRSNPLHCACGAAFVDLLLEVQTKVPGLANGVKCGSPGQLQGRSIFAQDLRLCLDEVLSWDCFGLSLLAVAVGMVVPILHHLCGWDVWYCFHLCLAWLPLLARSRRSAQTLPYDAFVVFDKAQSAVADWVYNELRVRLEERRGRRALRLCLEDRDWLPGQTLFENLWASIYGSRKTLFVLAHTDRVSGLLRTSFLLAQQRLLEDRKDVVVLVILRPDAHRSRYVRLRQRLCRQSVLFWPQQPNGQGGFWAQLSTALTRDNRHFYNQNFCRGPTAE

[2] = molecular target: T2, Toll-like receptor 7 (Homo sapiens) (UniProt Q9NYK1); experiment: Activation of human TLR7 expressed in HEK293XL assessed as fold induction of NF-kappaB activity at 50 ug/ml after 18 hrs by reporter gene assay relative to control
T2 sequence (whole entry): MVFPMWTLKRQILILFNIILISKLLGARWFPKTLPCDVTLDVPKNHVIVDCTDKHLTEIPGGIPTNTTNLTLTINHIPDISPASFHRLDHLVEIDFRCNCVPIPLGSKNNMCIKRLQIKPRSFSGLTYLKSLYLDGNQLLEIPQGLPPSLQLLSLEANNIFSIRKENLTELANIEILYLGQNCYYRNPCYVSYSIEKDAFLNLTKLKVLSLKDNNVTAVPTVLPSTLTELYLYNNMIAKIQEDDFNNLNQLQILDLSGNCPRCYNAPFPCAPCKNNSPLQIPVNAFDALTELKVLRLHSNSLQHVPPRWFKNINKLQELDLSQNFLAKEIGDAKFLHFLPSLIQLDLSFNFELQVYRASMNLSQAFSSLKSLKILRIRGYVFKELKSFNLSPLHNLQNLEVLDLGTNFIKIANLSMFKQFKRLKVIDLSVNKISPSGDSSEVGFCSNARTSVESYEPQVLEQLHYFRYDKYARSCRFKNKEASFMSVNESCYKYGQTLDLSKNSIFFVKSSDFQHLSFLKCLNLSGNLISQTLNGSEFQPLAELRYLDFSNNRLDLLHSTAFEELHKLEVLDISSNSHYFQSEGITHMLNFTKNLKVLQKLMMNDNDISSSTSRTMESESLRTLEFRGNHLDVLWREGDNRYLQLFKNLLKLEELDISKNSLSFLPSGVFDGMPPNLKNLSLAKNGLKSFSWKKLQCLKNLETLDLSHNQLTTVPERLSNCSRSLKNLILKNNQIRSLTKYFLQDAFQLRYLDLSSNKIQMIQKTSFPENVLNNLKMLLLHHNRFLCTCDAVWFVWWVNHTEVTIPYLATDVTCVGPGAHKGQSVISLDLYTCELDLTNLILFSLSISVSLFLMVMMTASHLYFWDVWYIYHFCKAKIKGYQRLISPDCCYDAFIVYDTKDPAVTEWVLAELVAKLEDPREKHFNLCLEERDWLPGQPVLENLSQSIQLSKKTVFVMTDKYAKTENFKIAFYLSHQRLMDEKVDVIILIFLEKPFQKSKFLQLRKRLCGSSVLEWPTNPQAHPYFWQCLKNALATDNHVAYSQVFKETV
In short: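 HEK293 cells stably expressing human TLR7 or TLR8, transiently transfected with SEAP reporter plasmid; medium replaced, SIMRA compounds added, 18 h incubation. Supernatant SEAP measured by QuantiBlue; expressed as fold increase in NF-κB activity over PBS control. Tabulated data at 50 μg/mL, representative of three independent experiments.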

Homo sapiens = species on record: Homo sapiens; experiment: Ratio of human TLR7 activity to human TLR8 activity
In short: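 TLR7/TLR8 ratio computed from fold NF-κB (SEAP reporter) activation in HEK293 cells stably expressing human TLR7 versus TLR8, compounds at 50 μg/mL, 18 h exposure; representative of three independent experiments.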

Splenocyte [3] = experiment: Immunomodulatory activity in C57BL/6 mouse splenocytes bearing TLR7 receptor assessed as IL6 release at 100 ug/ml after 24 hrs by ELISA; assay type: functional, cell-based
In short: (§1)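 C57BL/6 splenocytes in RPMI 1640 with 10% FBS, penicillin/streptomycin, 2 mM L-glutamine, plated at 5 × 10^6 cells/mL; compounds in PBS added, 37 °C for 24 h. Supernatant IL-12 and IL-6 by ELISA; representative of three independent experiments.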

Splenocyte [4] = experiment: Immunomodulatory activity in C57BL/6 mouse splenocytes bearing TLR7 receptor assessed as IL12 release at 100 ug/ml after 24 hrs by ELISA; assay type: functional, cell-based; in short: as §1

Row | Structure (SMILES) | Activity [1] | fold change (FC) [2] | Ratio (Homo sapiens) | Activity (Splenocyte [3]) | Activity (Splenocyte [4])
1 | Nc1ccn([C@@H]2O[C@H](COP(=O)(S)O[C@H]3[C@@H](O)[C@H](n4ccc(N)nc4=O)O[C@@H]3COP(=O)(S)O[C@H]3[C@@H](O)[C@H](n4cnc5c(N)ncnc54)O[C@@H]3COP(=O)(S)O[C@H]3[C@@H](O)[C@H](n4ccc5c(=O)[nH]c(N)nc54)O[C@@H]3COP(=O)(S)O[C@H]3[C@@H](O)[C@H](n4ccc(=O)[nH]c4=O)O[C@@H]3COP(=O)(S)O[C@H]3[C@@H](O)[C@H](n4ccc(=O)[nH]c4=O)O[C@@H]3COP(=O)(S)O[C@H]3[C@@H](O)[C@H](n4ccc(N)nc4=O)O[C@@H]3COP(=O)(S)O[C@H]3[C@@H](O)[C@H](n4cnc5c(N)ncnc54)O[C@@H]3CO)[C@@H](OP(=O)(S)OC[C@H]3O[C@@H](n4ccc(=O)[nH]c4=O)[C@H](O)[C@@H]3OP(=O)(S)OC[C@H]3O[C@@H](n4ccc(=O)[nH]c4=O)[C@H](O)[C@@H]3OP(=O)(S)OC[C@H]3O[C@@H](n4ccc(=O)[nH]c4=O)[C@H](O)[C@@H]3OP(=O)(S)OCC(O)COP(=O)(S)O[C@H]3[C@@H](O)[C@H](n4ccc(=O)[nH]c4=O)O[C@@H]3COP(=O)(S)O[C@H]3[C@@H](O)[C@H](n4ccc(=O)[nH]c4=O)O[C@@H]3COP(=O)(S)O[C@H]3[C@@H](O)[C@H](n4ccc(=O)[nH]c4=O)O[C@@H]3COP(=O)(S)O[C@H]3[C@@H](O)[C@H](n4ccc(N)nc4=O)O[C@@H]3COP(=O)(S)O[C@H]3[C@@H](O)[C@H](n4ccc(N)nc4=O)O[C@@H]3COP(=O)(S)O[C@H]3[C@@H](O)[C@H](n4cnc5c(N)ncnc54)O[C@@H]3COP(=O)(S)O[C@H]3[C@@H](O)[C@H](n4ccc5c(=O)[nH]c(N)nc54)O[C@@H]3COP(=O)(S)O[C@H]3[C@@H](O)[C@H](n4ccc(=O)[nH]c4=O)O[C@@H]3COP(=O)(S)O[C@H]3[C@@H](O)[C@H](n4ccc(=O)[nH]c4=O)O[C@@H]3COP(=O)(S)O[C@H]3[C@@H](O)[C@H](n4ccc(N)nc4=O)O[C@@H]3COP(=O)(S)O[C@H]3[C@@H](O)[C@H](n4cnc5c(N)ncnc54)O[C@@H]3CO)[C@H]2O)c(=O)n1 (stereo not given in full) | inactive | 23.3 | 12.9 | Active | Active
2 | Nc1ccn([C@@H]2O[C@H](COP(=O)(S)O[C@H]3[C@@H](O)[C@H](n4cnc5c(N)ncnc54)O[C@@H]3COP(=O)(S)O[C@H]3[C@@H](O)[C@H](n4cnc5c(N)ncnc54)O[C@@H]3CO)[C@@H](OP(=O)(S)OC[C@H]3O[C@@H](n4ccc(=O)[nH]c4=O)[C@H](O)[C@@H]3OP(=O)(S)OC[C@H]3O[C@@H](n4ccc5c(=O)[nH]c(N)nc54)[C@H](O)[C@@H]3OP(=O)(S)OC[C@H]3O[C@@H](n4ccc(N)nc4=O)[C@H](O)[C@@H]3OP(=O)(S)OC[C@H]3O[C@@H](n4ccc5c(=O)[nH]c(N)nc54)[C@H](O)[C@@H]3OP(=O)(S)OC[C@H]3O[C@@H](n4cnc5c(N)ncnc54)[C@H](O)[C@@H]3OP(=O)(S)OC[C@H]3O[C@@H](n4ccc(N)nc4=O)[C@H](O)[C@@H]3OP(=O)(S)OC[C@H]3O[C@@H](n4ccc(=O)[nH]c4=O)[C@H](O)[C@@H]3OP(=O)(S)OC[C@H]3O[C@@H](n4ccc(=O)[nH]c4=O)[C@H](O)[C@@H]3OP(=O)(S)OCC(O)COP(=O)(S)O[C@H]3[C@@H](O)[C@H](n4ccc(=O)[nH]c4=O)O[C@@H]3COP(=O)(S)O[C@H]3[C@@H](O)[C@H](n4ccc(=O)[nH]c4=O)O[C@@H]3COP(=O)(S)O[C@H]3[C@@H](O)[C@H](n4ccc(N)nc4=O)O[C@@H]3COP(=O)(S)O[C@H]3[C@@H](O)[C@H](n4cnc5c(N)ncnc54)O[C@@H]3COP(=O)(S)O[C@H]3[C@@H](O)[C@H](n4ccc5c(=O)[nH]c(N)nc54)O[C@@H]3COP(=O)(S)O[C@H]3[C@@H](O)[C@H](n4ccc(N)nc4=O)O[C@@H]3COP(=O)(S)O[C@H]3[C@@H](O)[C@H](n4ccc5c(=O)[nH]c(N)nc54)O[C@@H]3COP(=O)(S)O[C@H]3[C@@H](O)[C@H](n4ccc(=O)[nH]c4=O)O[C@@H]3COP(=O)(S)O[C@H]3[C@@H](O)[C@H](n4ccc(N)nc4=O)O[C@@H]3COP(=O)(S)O[C@H]3[C@@H](O)[C@H](n4cnc5c(N)ncnc54)O[C@@H]3COP(=O)(S)O[C@H]3[C@@H](O)[C@H](n4cnc5c(N)ncnc54)O[C@@H]3CO)[C@H]2O)c(=O)n1 (stereo not given in full) | inactive | 6.5 | 21.7 | Active | Active
